Results on 23 molecules are retold here after ChEMBL document CHEMBL2311285, “3-Thiomorpholin-8-oxo-8H-acenaphtho [1,2-b] pyrrole-9-carbonitrile (S1) derivatives as pan-Bcl-2-inhibitors of Bcl-2, Bcl-xL and Mcl-1” (Bioorg Med Chem, 2013).

In brackets after ≈: the same amount, converted by molar mass. Activity calls are given as the source filed them. No cut-off for these calls is given here. Bounds are passed on as bounds.

Series [1] concerns the target Bcl-2-like protein 1 (Homo sapiens, UniProt Q07817). The series can be described thus: Binding affinity to N-terminal 8xHis tagged cBcl-XL (unknown origin) expressed in Escherichia coli BL21 (DE3) by ELISA.
Series [2] deals with T1, Apoptosis regulator Bcl-2 (Homo sapiens, UniProt P10415). The series can be described thus: Binding affinity to human Bcl-2 (unknown origin) by ITC assay. For orientation: In ITC the heat of successive injections is recorded.
In series [3] the target is T1, Apoptosis regulator Bcl-2. The experiment in a line: Binding affinity to human Bcl-2 (unknown origin) by biotin-Bim displacement based ELISA.
In series [4] the target is T2, Induced myeloid leukemia cell differentiation protein Mcl-1 (Homo sapiens, UniProt Q07820). The experiment in a line: Binding affinity to cMcl-1 (residues 171 to 327) (unknown origin) by biotin-Bim displacement based ELISA. The essentials: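 Competitive ELISA: biotin-Bim (residues 81-106) at 0.09 µg/mL in blocking buffer bound to streptavidin-coated wells for 1.5 h. Serial compound dilutions (from 10 mM DMSO stock) containing 0.01% Triton X-100 preincubated 1 h with 20 nM His-tagged protein in PBS, then transferred to wells for 2 h. Anti-His-HRP added for 1 h, then TMB for 30 min, stopped with H2SO4. Room temperature throughout.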
A general note: ELISA stands for enzyme-linked immunosorbent assay.

The target of series [5] is T2, Induced myeloid leukemia cell differentiation protein Mcl-1. The series can be described thus: Binding affinity to cMcl-1 (residues 171 to 327) (unknown origin) by ITC assay. The essentials: (§1)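 ITC at 25 °C in 20 mM Tris pH 8.0, 150 mM NaCl, 1% DMSO. For wild-type versus R263A comparison, 16 × 2.5 µL injections of 500 µM compound into 50 µM protein. Data were corrected against a buffer-only cell titrated with compound and fitted to a one-site model to give Kd.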

Series [6] relates to HL-60. The experiment in a line: Induction of apoptosis in human HL60 cells assessed as cytochrome c release at 5 uM incubated for 12 hrs by Western blotting method. Type of series: functional, cell-based. The essentials: (§2)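 Cells treated 12 h with 5 µM compound, then lysed in digitonin lysis buffer. After centrifugation, the cytosolic supernatant (S-100) was probed for cytochrome c by western blot. A parallel harvest was used for Mcl-1/Bak and Bcl-2/Bax co-immunoprecipitation.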

Series [7] in a line: Solubility in 1% DMSO/H2O. Type of series: physicochemical.
The subject of series [8] is K562. The experiment in a line: Induction of apoptosis in human K562 cells assessed as cytochrome c release at 5 uM incubated for 12 hrs by Western blotting method. The class given is functional, cell-based. The essentials: as §2
The target in series [9] is Induced myeloid leukemia cell differentiation protein Mcl-1 (Homo sapiens, UniProt Q07820, R263A). The experiment in a line: Binding affinity to cMcl-1 R263A mutant (unknown origin) by ITC assay. The class given is single protein. The essentials:
as §1

Series [10] relates to MCF7. The series can be described thus: Induction of apoptosis in human MCF7 cells assessed as cytochrome c release at 5 uM incubated for 12 hrs in presence of Bax/Bak ShRNA by Western blotting method. Type of series: functional, cell-based. The essentials:
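Wild-type MCF-7 cells and Bax/Bak shRNA-transfected MCF-7 cells were treated with 5 µM compound. Cytochrome c was detected by western blot in the S-100 cytosolic fraction, obtained from digitonin lysis and centrifugation.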
(In general: Immunoblotting shows a protein as a band on a membrane.)

As usually defined, the IC50 is the concentration that inhibits the measured activity by half. Higher therefore signals lower potency. One may read the solubility as the concentration that dissolves in the medium under given conditions. Read a high solubility as a readily soluble substance.

Chain of Bcl-2-like protein 1 (Q07817 whole entry): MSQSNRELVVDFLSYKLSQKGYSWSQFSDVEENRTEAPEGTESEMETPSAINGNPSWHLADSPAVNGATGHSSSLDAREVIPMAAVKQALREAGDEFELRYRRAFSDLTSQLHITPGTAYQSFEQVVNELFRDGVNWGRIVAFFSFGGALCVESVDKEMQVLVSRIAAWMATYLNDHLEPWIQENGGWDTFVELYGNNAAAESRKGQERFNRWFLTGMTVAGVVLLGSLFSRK
Chain of Induced myeloid leukemia cell differentiation protein Mcl-1 (Homo sapiens, UniProt Q07820, R263A) (Q07820 whole entry R263A): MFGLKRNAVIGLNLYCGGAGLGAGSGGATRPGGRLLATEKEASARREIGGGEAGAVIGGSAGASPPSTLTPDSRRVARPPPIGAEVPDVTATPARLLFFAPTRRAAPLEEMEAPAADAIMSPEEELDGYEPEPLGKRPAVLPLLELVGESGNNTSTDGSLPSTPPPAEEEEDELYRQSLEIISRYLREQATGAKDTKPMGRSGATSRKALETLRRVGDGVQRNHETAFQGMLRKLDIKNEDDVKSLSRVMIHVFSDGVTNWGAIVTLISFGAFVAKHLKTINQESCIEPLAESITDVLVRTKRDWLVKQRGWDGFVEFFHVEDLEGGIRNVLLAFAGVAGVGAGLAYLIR
T1 sequence (P10415 whole entry): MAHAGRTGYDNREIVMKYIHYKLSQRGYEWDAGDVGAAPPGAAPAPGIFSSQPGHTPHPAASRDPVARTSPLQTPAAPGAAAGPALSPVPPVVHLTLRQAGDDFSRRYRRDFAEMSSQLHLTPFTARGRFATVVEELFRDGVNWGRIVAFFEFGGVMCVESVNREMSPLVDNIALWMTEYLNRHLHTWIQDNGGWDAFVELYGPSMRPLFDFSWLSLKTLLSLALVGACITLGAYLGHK
T2 sequence (Q07820 whole entry, the tested form may be a part): as the sequence (Q07820 whole entry R263A) above, with A263R counted along it

As for `COc1ccc(Sc2ccc3c4c(cccc24)C2=NC(=O)C(C#N)=C23)cc1`, the IC50 is 833 nM in series [1], 945 nM in series [3] and 388 nM in [4]. Besides, the Kd is 955 nM in series [2] and 389 nM in series [5] (read-out: pKd (converted)).

Regarding `CCCCNC1=C2C(=NC1=O)c1cccc3c(Sc4ccc(OC)cc4)ccc2c13`, the results for the IC50 in [1], in [3] and in series [4] were 315 nM, 356 nM and 150 nM, respectively. Further, the Kd in series [2] is 355 nM; in series [5] (read-out: pKd (converted)), 151 nM.

In the case of `CCCCCCNC1=C2C(=NC1=O)c1cccc3c(Sc4ccc(OC)cc4)ccc2c13`, the IC50 in series [1] turned out to be 181 nM; in series [3], 206 nM; in series [4] it was 78 nM. The Kd was 204 nM in series [2] and 77.6 nM in series [5] (read-out: pKd (converted)).

As for `CCCCNC1=C2C(=NC1=O)c1cccc3c(Sc4ccc(N)cc4)ccc2c13`, the result in series [6] and in [8] was Active. Besides, the concentration in solution in series [7] (solubility) came to 27 µg/mL (≈ 67.6 µM). Further, the values for the IC50 in series [1], in series [3] and in series [4] were 165 nM, 190 nM and 50 nM, respectively. For the same molecule, the Kd in series [2] was 191 nM; in series [9], 12800 nM; in [5] (read-out: Kd) it was 512 nM; in series [5] (read-out: pKd (converted)) it was 50.1 nM. Moreover, the result in series [10] was inactive.

Take `Cc1cc2c(C(C)C)c(O)c(O)c(C=O)c2c(O)c1-c1c(C)cc2c(C(C)C)c(O)c(O)c(C=O)c2c1O` [GOSSYPOL]: the result in series [10] was Active. Besides, the Kd in series [5] (read-out: Kd) came to 2320 nM.

As for `Nc1ccc(Sc2ccc3c4c(cccc24)C2=NC(=O)C(NCCCc4ccccc4)=C23)cc1`, the outcome in series [6] and in series [8] was Active. In series [7], this molecule returned a solubility of 18 µg/mL (≈ 39 µM). Moreover, the IC50 is 18 nM in series [1], 20 nM in series [3] and 10 nM in series [4]. Further, the Kd was 20 nM in series [2], 2340 nM in series [9], 105 nM in series [5] (read-out: Kd) and 10 nM in [5] (read-out: pKd (converted)). The outcome in series [10] was inactive.

In the case of `O=C1N=C2C(=C1NCCCc1ccccc1)c1ccc(Sc3ccc(OO)cc3)c3cccc2c13`, the IC50 in series [1] was determined as 53 nM; in [3] it was 57 nM; in [4] it was 42 nM. Besides, the values for the Kd in series [2] and in series [5] (read-out: pKd (converted)) were 57.5 nM and 41.7 nM, respectively.

On to `CCCCCCNC1=C2C(=NC1=O)c1cccc3c(Sc4ccc(N)cc4)ccc2c13`, for which the IC50 in [1] was 71 nM; in [3], 80 nM; in series [4], 30 nM. Further, the results for the Kd in [2] and in series [5] (read-out: pKd (converted)) were 79.4 nM and 29.5 nM, respectively.

With `N#CC1=C2C(=NC1=O)c1cccc3c(Sc4ccc(N)cc4)ccc2c13`, the IC50 in series [1] is 291 nM; in series [3], 331 nM; in [4], 90 nM. Also, the Kd in [2] is 331 nM; in series [5] (read-out: pKd (converted)), 91.2 nM.

For the molecule `O=C1N=C2C(=C1NCCCCCc1ccccc1)c1ccc(N3CCSCC3)c3cccc2c13`, the IC50 in [3] was 1300 nM; in [4], 1100 nM.

Consider `CCCCNC1=C2C(=NC1=O)c1cccc3c(Oc4ccc(C(C)C)cc4)ccc2c13`, for which the 50% inhibitory concentration (IC50) came to 283 nM in series [1], 322 nM in [3] and 141 nM in series [4]. Besides, the Kd in series [2] is 324 nM; in series [5] (read-out: pKd (converted)), 141 nM.

Take `CCOC(=O)C1=C2C(=NC1=O)c1cccc3c(N4CCSCC4)ccc2c13`: the IC50 in series [3] is 2200 nM; in series [4], above 10000 nM.

In the case of `CC(C)c1ccc(Oc2ccc3c4c(cccc24)C2=NC(=O)C(C#N)=C23)cc1`, the IC50 was 650 nM in [1], 739 nM in series [3] and 321 nM in [4]. For the same molecule, the Kd in series [2] was 759 nM; in series [5] (read-out: pKd (converted)), 324 nM.

Take `CCCCCCNC1=C2C(=NC1=O)c1cccc3c(N4CCSCC4)ccc2c13`: the IC50 in series [1] came out at 85 nM; in series [3], 96 nM; in series [4] it was 37 nM. Further, the Kd in series [2] was 95.5 nM; in series [5] (read-out: pKd (converted)) it was 37.2 nM.

With `CCCCCCNC1=C2C(=NC1=O)c1cccc3c(Oc4ccc(C(C)C)cc4)ccc2c13`, the figures for the IC50 in [1], in [3] and in [4] were 162 nM, 184 nM and 75 nM, respectively. The Kd is 182 nM in series [2], 19200 nM in series [9], 802 nM in [5] (read-out: Kd) and 79.4 nM in [5] (read-out: pKd (converted)).

For `CCCCCNC1=C2C(=NC1=O)c1cccc3c(N4CCSCC4)ccc2c13`, in series [4], the IC50 came out at 37 nM. This lies in the double-digit nanomolar range.

As to `N#CC1=C2C(=NC1=O)c1cccc3c(N4CCSCC4)ccc2c13`, the solubility in series [7] was 2 µg/mL (≈ 6.04 µM). Besides, the IC50 in [1] amounted to 625 nM; in series [3], 715 nM; in [4] it was 95 nM. For the same molecule, the Kd was 708 nM in [2], 28700 nM in series [9], 954 nM in series [5] (read-out: Kd) and 95.5 nM in series [5] (read-out: pKd (converted)).

On to `CCCOC(=O)C1=C2C(=NC1=O)c1cccc3c(N4CCSCC4)ccc2c13`, for which the IC50 in series [3] was 2100 nM; in series [4], above 10000 nM.

`O=C1N=C2C(=C1NCc1ccccc1)c1ccc(N3CCSCC3)c3cccc2c13`: the IC50 was above 10000 nM in series [3] and 521 nM in series [4].

Turning to `CC(C)NC1=C2C(=NC1=O)c1cccc3c(N4CCSCC4)ccc2c13`, the half-maximal inhibitory concentration (IC50) in series [3] was above 10000 nM; in series [4] it was 2500 nM.

Regarding `O=C1N=C2C(=C1NCCCc1ccccc1)c1ccc(N3CCSCC3)c3cccc2c13`, the figures for the IC50 in series [1], in [3] and in series [4] were 43 nM, 49 nM and 15 nM, respectively. The Kd was 49 nM in [2] and 15.1 nM in series [5] (read-out: pKd (converted)).

On to `CCCCNC1=C2C(=NC1=O)c1cccc3c(N4CCSCC4)ccc2c13`, for which the IC50 was found to be 171 nM in [1], 198 nM in series [3] and 79 nM in [4]. The Kd in [2] is 200 nM; in series [5] (read-out: pKd (converted)), 79.4 nM.

Take `CC(C)c1ccc(Oc2ccc3c4c(cccc24)C2=NC(=O)C(NCCCc4ccccc4)=C23)cc1`: the IC50 in series [1] was 37 nM; in [3], 42 nM; in series [4] it was 39 nM. Moreover, the Kd in [2] is 41.7 nM; in series [5] (read-out: pKd (converted)), 38.9 nM.
